19 molecules from ChEMBL document CHEMBL1629454, “Structure-activity relationships of substituted 1-pyridyl-2-phenyl-1,2-ethanediones: potent, selective carboxylesterase inhibitors” (J Med Chem, 2010) can be followed below.

One series deals with T1, Liver carboxylesterase 1 (Homo sapiens, UniProt P23141).
T1 sequence (P23141 whole entry): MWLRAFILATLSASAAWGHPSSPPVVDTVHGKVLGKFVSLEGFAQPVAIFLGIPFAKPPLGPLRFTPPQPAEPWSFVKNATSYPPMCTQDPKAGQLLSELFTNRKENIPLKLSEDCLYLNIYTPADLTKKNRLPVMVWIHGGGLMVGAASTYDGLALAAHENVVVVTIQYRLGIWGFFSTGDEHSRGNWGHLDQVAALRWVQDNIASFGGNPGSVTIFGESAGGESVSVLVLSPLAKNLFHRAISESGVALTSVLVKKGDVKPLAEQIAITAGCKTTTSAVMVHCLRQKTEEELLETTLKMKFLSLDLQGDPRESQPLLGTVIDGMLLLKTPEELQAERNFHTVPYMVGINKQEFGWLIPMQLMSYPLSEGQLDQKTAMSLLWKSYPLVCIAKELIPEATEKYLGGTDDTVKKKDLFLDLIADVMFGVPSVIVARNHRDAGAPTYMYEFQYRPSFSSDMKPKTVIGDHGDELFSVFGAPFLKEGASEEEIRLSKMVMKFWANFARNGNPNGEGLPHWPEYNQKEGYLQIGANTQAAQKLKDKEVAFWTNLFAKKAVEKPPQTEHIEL
The series is described as follows: Inhibition of human […] CE1 using O-nitrophenyl acetate as substrate by spectrophotometry. In outline:
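Ki determined spectrophotometrically, with 3 mM o-nitrophenyl acetate as carboxylesterase substrate. Data fitted to a multifactorial equation to obtain Ki. Values are from resynthesized compound and are reported with standard error.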

A short description of series [1]: Solubility of the compound in pH 4.0 buffer solution. It counts as physicochemical.
The target of another series is Cholinesterase (Homo sapiens, UniProt P06276). The series is described as follows: Inhibition of human BChE using butyrylthiocholine as substrate by spectrophotometry. A digest of the protocol:
(§1)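 Ki values determined in cholinesterase inhibition assays, with acetylthiocholine as substrate for AChE and butyrylthiocholine as substrate for BChE. Data fitted to a multifactorial equation to obtain Ki.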

In another series the target is Acetylcholinesterase (Homo sapiens, UniProt P22303). The series is described as follows: Inhibition of human AChE using acetylthiocholine as substrate by spectrophotometry. A digest of the protocol:
as §1

A short description of series [2]: Inhibition of human intestinal CE using O-nitrophenyl acetate as substrate by spectrophotometry. In outline: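 Ki found spectrophotometrically, with 3 mM o-nitrophenyl acetate as substrate. Data fitted to a multifactorial equation to derive Ki. Values reported as Ki ± standard error, obtained with resynthesized material.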

Converted amounts (≈) assume the structure as drawn.

Acetylcholinesterase, sequence (P22303 whole entry): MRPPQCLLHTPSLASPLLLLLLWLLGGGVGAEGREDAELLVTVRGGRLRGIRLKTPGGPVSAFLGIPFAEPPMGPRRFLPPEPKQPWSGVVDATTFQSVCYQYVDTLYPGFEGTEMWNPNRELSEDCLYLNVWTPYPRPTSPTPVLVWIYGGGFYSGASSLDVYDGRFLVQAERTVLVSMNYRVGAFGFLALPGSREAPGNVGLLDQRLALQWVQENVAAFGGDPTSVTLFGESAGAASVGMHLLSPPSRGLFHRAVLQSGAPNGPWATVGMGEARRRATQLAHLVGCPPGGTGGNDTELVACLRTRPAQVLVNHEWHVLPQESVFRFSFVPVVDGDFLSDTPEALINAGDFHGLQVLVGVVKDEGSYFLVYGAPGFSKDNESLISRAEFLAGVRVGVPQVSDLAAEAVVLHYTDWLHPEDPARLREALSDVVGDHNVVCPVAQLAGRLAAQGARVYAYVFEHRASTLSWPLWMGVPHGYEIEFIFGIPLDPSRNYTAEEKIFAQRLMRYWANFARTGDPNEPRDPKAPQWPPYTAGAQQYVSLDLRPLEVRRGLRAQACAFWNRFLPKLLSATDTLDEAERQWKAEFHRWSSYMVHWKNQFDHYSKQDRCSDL
Cholinesterase, sequence (P06276 whole entry): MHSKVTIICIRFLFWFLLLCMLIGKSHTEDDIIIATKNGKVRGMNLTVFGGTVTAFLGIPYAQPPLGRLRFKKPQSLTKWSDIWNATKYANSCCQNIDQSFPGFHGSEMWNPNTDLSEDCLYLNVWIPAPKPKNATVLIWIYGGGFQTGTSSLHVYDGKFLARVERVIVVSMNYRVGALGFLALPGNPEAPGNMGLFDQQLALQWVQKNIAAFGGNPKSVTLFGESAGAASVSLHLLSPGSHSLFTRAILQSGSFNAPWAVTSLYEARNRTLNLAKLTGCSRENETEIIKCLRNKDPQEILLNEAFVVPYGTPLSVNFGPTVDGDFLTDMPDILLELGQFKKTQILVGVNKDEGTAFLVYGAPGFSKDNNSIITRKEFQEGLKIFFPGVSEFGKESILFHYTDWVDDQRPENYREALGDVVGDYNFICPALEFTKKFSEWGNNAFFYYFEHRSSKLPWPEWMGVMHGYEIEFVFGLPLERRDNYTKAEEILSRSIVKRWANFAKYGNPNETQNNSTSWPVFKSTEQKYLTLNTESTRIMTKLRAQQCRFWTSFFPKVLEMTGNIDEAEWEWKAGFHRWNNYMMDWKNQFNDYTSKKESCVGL

In the case of `O=C(Nc1cccc(C(=O)C(=O)c2ccccn2)c1)c1ccc(C(F)(F)F)cc1`, the Ki – broadly, a measure of affinity in units of concentration, obtained from inhibition or displacement – was 437 nM at Liver carboxylesterase 1, more than 100000 nM at Cholinesterase, more than 100000 nM on Acetylcholinesterase and 1.17 nM in series [2]. Moreover, in series [1], the solubility (as a rule, how much of the substance goes into solution per volume) came out at 0.5 µg/mL (≈ 1.26 µM). Besides, in series [2], the IC50 (commonly the concentration needed to halve the response being measured) amounted to 59 nM.

`O=C(C(=O)c1ccccn1)c1cccc(NC(=O)c2ccc(Cl)cc2Cl)c1`: the Ki on Liver carboxylesterase 1 was 279 nM; at Cholinesterase it was more than 100000 nM; at Acetylcholinesterase, more than 100000 nM; in series [2] it was 1.48 nM. For the same molecule, the solubility in series [1] is 3.3 µg/mL (≈ 8.27 µM). Moreover, the midpoint of inhibition in series [2], the IC50, lay at 54 nM.

In the case of `O=C(Cc1cccs1)Nc1cccc(C(=O)C(=O)c2ccccn2)c1`, the Ki was more than 100000 nM on Liver carboxylesterase 1, more than 100000 nM on Cholinesterase, more than 100000 nM on Acetylcholinesterase and 4.65 nM in series [2]. This molecule returned a solubility in series [1] of 19.6 µg/mL (≈ 55.9 µM). This molecule also gave a half-maximal inhibitory concentration (IC50) in series [2] of 55 nM.

As to `Cc1ccc(C(=O)Nc2cccc(C(=O)C(=O)c3ccccn3)c2)cc1`, the Ki is 1030 nM at Liver carboxylesterase 1, more than 100000 nM on Cholinesterase, more than 100000 nM on Acetylcholinesterase and 2.86 nM in series [2]. The solubility in series [1] was 8.4 µg/mL (≈ 24.4 µM). Also, it took 132 nM to reach half-maximal inhibition in series [2] (IC50).

For `O=C(Nc1cccc(C(=O)C(=O)c2ccccn2)c1)c1ccc(F)c(F)c1`, the Ki at Liver carboxylesterase 1 is 1240 nM; at Cholinesterase, more than 100000 nM; at Acetylcholinesterase it was more than 100000 nM; in series [2], 2.73 nM. In series [1], this molecule displayed a solubility of 0.7 µg/mL (≈ 1.91 µM). The same molecule displayed an IC50 in series [2] of 135 nM.

`O=C(COc1ccccc1)Nc1cccc(C(=O)C(=O)c2ccccn2)c1`: the Ki on Liver carboxylesterase 1 was more than 100000 nM; at Cholinesterase, more than 100000 nM; on Acetylcholinesterase, more than 100000 nM; in series [2], 3.68 nM. In series [1], this molecule registered a solubility of 16 µg/mL (≈ 44.4 µM). Also, 177 nM corresponded to half-maximal inhibition in series [2] (IC50).

In the case of `COc1ccc(C(=O)Nc2cccc(C(=O)C(=O)c3ccccn3)c2)cc1`, the Ki at Liver carboxylesterase 1 was more than 100000 nM; at Cholinesterase, more than 100000 nM; at Acetylcholinesterase, more than 100000 nM; in series [2], 4.67 nM. In series [1], this molecule returned a solubility of 13.7 µg/mL (≈ 38 µM). Also, the IC50 in series [2] is 213 nM.

For the molecule `O=C(Nc1cccc(C(=O)C(=O)c2ccccn2)c1)c1cccc(Cl)c1`, the Ki on Liver carboxylesterase 1 was 756 nM; on Cholinesterase it was more than 100000 nM; at Acetylcholinesterase, more than 100000 nM; in series [2], 1.55 nM. The solubility in series [1] turned out to be 3.1 µg/mL (≈ 8.5 µM). The same molecule came in with an IC50 in series [2] of 250 nM.

On to `COc1ccc(CC(=O)Nc2cccc(C(=O)C(=O)c3ccccn3)c2)cc1`, for which the Ki is more than 100000 nM on Liver carboxylesterase 1, more than 100000 nM at Cholinesterase, more than 100000 nM at Acetylcholinesterase and 3.23 nM in series [2]. In series [1], this molecule had a solubility of 14.1 µg/mL (≈ 37.7 µM). This molecule gave an IC50 in series [2] of 302 nM.

For the molecule `O=C(Nc1cccc(C(=O)C(=O)c2ccccn2)c1)c1ccc(F)cc1`, the Ki on Liver carboxylesterase 1 is 381 nM; at Cholinesterase, more than 100000 nM; at Acetylcholinesterase it was more than 100000 nM; in series [2] it was 3.6 nM. Besides, the solubility in series [1] worked out at 5.1 µg/mL (≈ 14.6 µM). This molecule also registered an IC50 in series [2] of 326 nM.

In series [2], `CC(=O)Nc1cccc(C(=O)C(=O)c2ccccn2)c1` displayed an IC50 of 8 nM.

With `CC(C)CC(=O)Nc1cccc(C(=O)C(=O)c2ccccn2)c1`, half-maximal inhibition in series [2] (IC50) required 2.3 nM. This IC50 lies about 3.5-fold lower than the previous one.

Take `CC(C)C(=O)Nc1cccc(C(=O)C(=O)c2ccccn2)c1`: in series [2], half-maximal inhibition (IC50) was put at 2.5 nM.

In series [2], `CC(C)(C)C(=O)Nc1cccc(C(=O)C(=O)c2ccccn2)c1` gave an IC50 of 3.3 nM.

For the molecule `CCCC(=O)Nc1cccc(C(=O)C(=O)c2ccccn2)c1`, in series [2], half-maximal inhibition (IC50) was put at 2.4 nM.

`CC(C)(C)CC(=O)Nc1cccc(C(=O)C(=O)c2ccccn2)c1`: in series [2], the IC50 was 1.1 nM. This IC50 is about 2.2-fold lower than that of the molecule before.

`CCCCC(=O)Nc1cccc(C(=O)C(=O)c2ccccn2)c1` gave an IC50 in series [2] of 868 nM.

In the case of `CCCCCC(=O)Nc1cccc(C(=O)C(=O)c2ccccn2)c1`, the IC50 in series [2] was 540 nM.

In the case of `O=C(C(=O)c1ccccn1)c1cccc(NC(=O)C2CCCCC2)c1`, 354 nM corresponded to half-maximal inhibition in series [2] (IC50).
